Assay results from PMC3201811 (Journal of inorganic biochemistry, 2011).
pIC50: −log10 of the molar value.

How the values were obtained:
[1] = tested on: PBMC from healthy donors; test: Cytotoxicity, cell death by annexinV-PE labeling and flow cytometry, 24 h; format: cell-based, human; details: 25 μM
In short: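 PBMC came from healthy donors, were freshly isolated by Ficoll-Paque density centrifugation and kept in complete RPMI 1640 medium. They were exposed to a range of test compound concentrations for 24 h. Positive cells were quantified by flow cytometry. Values are mean ± SD of three independent experiments.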

[2] = tested on: Jurkat cells; test: Cytotoxicity, cell death by annexinV-PE labeling and flow cytometry, 24 h; format: cell-based, human
In short: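 Jurkat (clone E6.1) in RPMI 1640 with 5% FCS, L-glutamine and penicillin/streptomycin, seeded at 3×10⁵ cells/ml. Cells were exposed to a range of test compound concentrations for 24 h. Fluorescent cells were counted by flow cytometry. Values are mean ± SD of three independent experiments.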

[3] = tested on: Jurkat-shBak cells; test: PS exposure; format: cell-based, human; details: 24 h
In short: (§1)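 Jurkat cells with Bak knocked down by RNA interference, and empty-vector controls (CN), were exposed to test compound for 24 h; cisplatin at 25 μM served as reference. Samples were diluted to 1 ml and read by flow cytometry.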

[4] = tested on: Jurkat cells; test: Growing potential after removal of compounds and NAC, Trypan blue counting; format: cell-based, human; details: 24h treatment with compound alone, viable cells 24 h and 48 h after removal
In short: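 Jurkat cells were treated with test compound, with or without NAC, for 24 h. They were then washed and transferred to fresh medium. Total cell number and viability were measured 24 and 48 h after removal of compound and NAC, by Trypan blue staining and counting in a Neubauer haemocytometer. Values are mean ± SD of three independent experiments.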

[5] = tested on: Jurkat-CN cells; test: Necrotic versus apoptotic cell death, Trypan blue staining and morphology; format: cell-based, human; details: control Jurkat cells, 24 h
In short: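 Jurkat-CN (empty-vector) and Jurkat-shBak cells were treated with test compound or cisplatin for 24 h, then stained with Trypan blue. Stained cells were scored as necrotic. Unstained cells showing blebbing and/or chromatin condensation were scored as apoptotic. Values are mean ± SD of three independent experiments.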

[6] = tested on: Jurkat cells; test: Protection by antioxidants; format: cell-based, human; details: 24 h, superoxide scavenger MnTBAP
In short: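 Jurkat cells were cultured for 24 h with test compound alone or together with MnTBAP (superoxide anion scavenger), glutathione or N-acetylcysteine. Collapse of mitochondrial transmembrane potential was measured at the end by flow cytometry. Values are mean ± SD of 4 independent experiments.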

[7] = tested on: Jurkat-shBak cells; test: Necrotic versus apoptotic cell death, Trypan blue staining and morphology; format: cell-based, human; details: 24 h
[8] = tested on: Jurkat-CN cells; test: PS exposure; format: cell-based, human; details: 24 h
In short: as §1

[9] = cited from earlier work

Row | Compound | dead cells [1] [%] | pIC50 [2] | killing of cells ([2]; 25 μM) [%] | sensitivity of Jurkat-shBak cells, in words [3] | growing potential after transfer to fresh medium [4] | type of cell death (necrosis versus apoptosis) [5] | protection from toxicity by MnTBAP [6] | type of cell death (necrosis versus apoptosis) [7] | cells bound annexin V-PE ([8]; 10 μM, control Jurkat cells) | time stable in solution [9] [h] | death of cells ([8]; 25 μM, Jurkat control (CN) cells)
1 | [Au{κ^2-C,N-C6H4(PPh2=N(C6H5)-2}(P{Cp(m-C6H4-SO3Na)2} 3)Cl]PF6 [compound 3] | 33.5 | 4.79 | 96 | almost completely resistant | A fraction of cells | necrosis and apoptosis at similar levels | almost completely protected | both apoptotic and necrotic cell death were prevented | around 50% | ≤ 24 | –
2 | N.N.[Cl][Pt][Cl] [cisplatin, reference compound] | – | – | – | completely resistant | – | – | – | – | – | – | around 60%
